# Published values collected from several papers.
# Protocols differ between the studies behind these lines.
# Target: Serine/threonine-protein kinase PAK 4 (PAK4, Homo sapiens, UniProt O96013)
Structure (SMILES),read-out,mode,technique,concentration,measurement,value
Cn1cc(-c2cccc(N3CCc4c(sc5c4CC(C)(C)C5)C3=O)c2CO)cc(Nc2ccncn2)c1=O,enzyme activity,inhibitor,,1 µM,inhibition,-6%
COc1ncccc1-c1cnn2ccc(N3CCN(C(=O)OC(C)C)CC3)nc12,binding,,competition with immobilised ligand,1 µM,remaining binding,62%
Cn1cc(-c2cc(F)cc(N3CCn4c(cc5c4CCCC5)C3=O)c2CO)cc(Nc2ccc(N3CCN(C4COC4)CC3)cn2)c1=O,enzyme activity,inhibitor,,0.1 µM,inhibition,1%
Cc1nn(C)cc1-c1nc2c(N3CCN(Cc4ccc(Cl)cc4)CC3)c(Cl)cnc2[nH]1,binding,,competition with immobilised ligand,1 µM,remaining binding,100%
Cn1cncc1[C@@](O)(COc1ccc(C#N)cc1-c1ccc(OC(F)(F)F)cc1)c1ccc(C#N)cc1,cell-free assay,,competition with immobilised ligand,1 µM,remaining binding,100%
C#Cc1n[nH]c2c(-c3cn(C(C)c4ccccn4)c(=O)[nH]c3=O)cc(F)cc12 (stereo not drawn),enzyme activity,inhibitor,,1 µM,inhibition,-6%
O=c1[nH]c2ccccc2n1C1CCN(Cc2ccc(-c3[nH]c4cc5ncnc5cc4nc3-c3ccccc3)cc2)CC1,cell-free assay,,,0.5 µM,remaining signal,102%
Nc1ncc(-c2nc(N3CCOCC3)nc(N3CCOCC3)n2)c(C(F)F)n1,binding,,competition with immobilised ligand,10 µM,remaining binding,58%
N#CC1(c2ccccn2)CCN(Cc2cc(C(=O)O)c(=O)n3ccccc23)CC1,cell-free assay,,competition with immobilised ligand,1 µM,remaining binding,100%
Cc1n[nH]c2ccc(-c3cncc(OC[C@@H](N)Cc4c[nH]c5ccccc45)c3)cc12,enzyme activity,inhibitor,,1 µM,inhibition,26%
C#Cc1n[nH]c2c(-c3cn([C@@H](C)c4ccccc4)c(=O)[nH]c3=O)cc(F)cc12,enzyme activity,inhibitor,,0.1 µM,inhibition,0.6%
COc1cc(Nc2ncc(F)c(Nc3ccc4c(n3)NC(=O)C(C)(C)O4)n2)cc(OC)c1OC,binding,,competition with immobilised ligand,10 µM,inhibition,97%
